Experimental data published in ChEMBL document CHEMBL3232837, “Synthesis and evaluation of new Hsp90 inhibitors based on a 1,4,5-trisubstituted 1,2,3-triazole scaffold” (J Med Chem, 2014).

What was measured:
[1] = tested on: NCI-H460; assay: Cytotoxicity against human NCI-H460 cells assessed as growth inhibition after 72 hrs by SRB assay; format: functional, cell-based; conditions: NCI-H460, 72 h
Summary of the method: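 NCI-H460 cells grown in RPMI-1640 with 10% heat-inactivated FBS, seeded at about 10% confluence and allowed 24 h recovery. Exposed to graded drug concentrations or solvent for 72 h. Surviving fraction measured by sulforhodamine B. IC50 is the concentration giving a 50% drop in cell number vs vehicle, from dose-response curve fitting; mean of n=4 with SD.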

[2] = target: Heat shock protein HSP 90-beta (Homo sapiens) (UniProt P08238); assay: Inhibition of HSP90 in human A431 cells overexpressing EGFR assessed as downregulation of CDK4 protein expression after 24 hrs by Western blot analysis; format: cell-based; conditions: A-431
Summary of the method: (§1)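 A431 cells treated 24 h after seeding for 24 h over a concentration range; 17-DMAG 0.2 µM as reference. Cells lysed in RIPA buffer with protease and phosphatase inhibitors, protein measured by Bradford. Equal protein run on SDS-PAGE and blotted to nitrocellulose, then probed for EGFR, Cdk4, Akt, Hsp70 and actin. ECL detection; densitometry normalized to β-actin. Run at least twice.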

[3] = target: Heat shock protein HSP 90-beta (Homo sapiens) (UniProt P08238); assay: Inhibition of HSP90 in human A431 cells overexpressing EGFR assessed as downregulation of EGFR protein expression after 24 hrs by Western blot analysis; format: cell-based; conditions: A-431; summary of the method: as §1
[4] = target: Heat shock protein HSP 90-alpha (Homo sapiens, UniProt P07900); assay: Displacement of GM-FITC from full-length recombinant human Hsp90-alpha after 4 hrs by fluorescence polarization assay
[5] = target: Heat shock protein HSP 90-beta (Homo sapiens) (UniProt P08238); assay: Inhibition of HSP90 in human A431 cells overexpressing EGFR assessed as induction of HSP70 protein expression after 24 hrs by Western blot analysis; format: cell-based; conditions: A-431; summary of the method: as §1
[6] = target: Heat shock protein HSP 90-beta (Homo sapiens) (UniProt P08238); assay: Inhibition of HSP90 in human A431 cells overexpressing EGFR assessed as downregulation of AKT protein expression after 24 hrs by Western blot analysis; format: cell-based; conditions: A-431; summary of the method: as §1

Heat shock protein HSP 90-beta (Homo sapiens), sequence (P08238 whole entry): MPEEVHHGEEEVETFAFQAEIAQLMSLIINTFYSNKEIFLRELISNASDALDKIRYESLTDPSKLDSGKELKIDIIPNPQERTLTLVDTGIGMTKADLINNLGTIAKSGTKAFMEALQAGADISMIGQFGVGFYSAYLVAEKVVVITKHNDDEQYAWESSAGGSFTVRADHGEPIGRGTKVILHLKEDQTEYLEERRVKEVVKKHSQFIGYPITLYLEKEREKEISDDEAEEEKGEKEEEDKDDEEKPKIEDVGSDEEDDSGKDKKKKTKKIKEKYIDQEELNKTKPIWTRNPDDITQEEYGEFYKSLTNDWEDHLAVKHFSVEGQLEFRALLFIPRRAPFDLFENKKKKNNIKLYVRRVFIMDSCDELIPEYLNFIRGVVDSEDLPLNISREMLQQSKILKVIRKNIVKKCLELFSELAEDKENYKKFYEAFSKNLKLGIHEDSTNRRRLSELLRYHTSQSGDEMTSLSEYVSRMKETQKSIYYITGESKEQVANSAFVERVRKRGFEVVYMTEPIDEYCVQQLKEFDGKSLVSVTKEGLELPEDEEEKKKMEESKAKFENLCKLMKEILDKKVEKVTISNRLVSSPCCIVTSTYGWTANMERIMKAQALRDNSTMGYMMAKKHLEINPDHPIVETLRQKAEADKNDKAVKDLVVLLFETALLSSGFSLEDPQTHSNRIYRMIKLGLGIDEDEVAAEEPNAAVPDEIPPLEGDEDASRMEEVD

Row | Structure (SMILES) | IC50 [1] [µM] | inhibition [2] | inhibition [3] | IC50 [4] [µM] | inhibition [5] | inhibition [6]
1 | CCNC(=O)c1nnn(-c2cc(C(C)C)c(O)cc2O)c1-c1ccc(CN2CCCCC2)cc1 | 0.006 | Dose-dependent effect | Dose-dependent effect | 0.021 | Dose-dependent effect | Dose-dependent effect
2 | CC(C)c1cc(-n2nncc2-c2ccc(CN3CCOCC3)cc2)c(O)cc1O | 0.15 |  |  | 0.035 |  | 
3 | CC(C)c1cc(-n2nnc(C(=O)N3CCOCC3)c2-c2ccc(CN3CCOCC3)cc2)c(O)cc1O | > 1 |  |  | 0.27 |  | 
4 | CCNC(=O)c1nnn(-c2cc(C(C)C)c(O)cc2O)c1-c1ccc(CNC2CCN(C)CC2)cc1 | > 1 |  |  | 0.032 |  | 
5 | CC(C)c1cc(-n2nnc(C(=O)NC3CCCCC3)c2-c2ccc(CN3CCOCC3)cc2)c(O)cc1O | 0.046 |  |  | 0.095 |  | 
6 | CCNC(=O)c1nnn(-c2cc(C(C)C)c(O)cc2O)c1-c1ccc(CNCCCN(CC)CC)cc1 | 0.412 |  |  | 0.012 |  | 
7 | CCNC(=O)c1nnn(-c2cc(C(C)C)c(O)cc2O)c1-c1ccc(Cn2ccnc2)cc1 | 0.028 |  |  | 0.023 |  | 
8 | CCCCCCCNC(=O)c1nnn(-c2cc(C(C)C)c(O)cc2O)c1-c1ccc(CN2CCOCC2)cc1 | 0.045 |  |  | 0.033 |  | 
9 | CC(C)c1cc(-n2cc(-c3ccc(CN4CCN(c5ccccc5)CC4)cc3)nn2)c(O)cc1O | > 1 |  |  | 0.32 |  | 
10 | CCNC(=O)c1nnn(-c2cc(C(C)C)c(O)cc2O)c1-c1ccc(CN2CCCC2)cc1 | 0.003 |  |  | < 0.005 |  | 
11 | CCNC(=O)c1nnn(-c2cc(C(C)C)c(O)cc2O)c1-c1ccc(CN2CCNCC2)cc1 | 0.25 |  |  | < 0.005 |  | 
12 | CCNC(=O)c1nnn(-c2cc(C(C)C)c(O)cc2O)c1-c1ccc(CN2CC[C@H](N(C)C)C2)cc1 | 0.085 |  |  | 0.013 |  | 
13 | CC(C)c1cc(-n2nnc(C(=O)N[C@H](C(=O)O)C(C)C)c2-c2ccc(CN3CCOCC3)cc2)c(O)cc1O | > 1 |  |  | 0.181 |  | 
14 | CCNC(=O)c1nnn(-c2cc(C(C)C)c(O)cc2O)c1-c1ccc(CNCCN2CCOCC2)cc1 | 0.14 | Dose-dependent effect | Dose-dependent effect | 0.0148 | Dose-dependent effect | Dose-dependent effect
15 | CCNC(=O)c1nnn(-c2cc(C(C)C)c(O)cc2O)c1-c1ccc(CN2CCCCC2CCO)cc1 (stereo unspecified) | 0.11 |  |  | 0.01 |  | 
16 | CC(C)c1cc(-n2nnc(C(=O)NC3CCCC3)c2-c2ccc(CN3CCOCC3)cc2)c(O)cc1O | 0.014 | Dose-dependent effect | Dose-dependent effect | 0.027 | Dose-dependent effect | Dose-dependent effect

Row | Structure (SMILES) | IC50 [1] [µM] | inhibition [2] | inhibition [3] | IC50 [4] [µM] | inhibition [5] | inhibition [6]
17 | CCNC(=O)c1nnn(-c2cc(C(C)C)c(O)cc2O)c1-c1ccc(CN(CC)CCO)cc1 | 0.056 |  |  | < 0.005 |  | 
18 | CC(C)c1cc(-n2nnc(C(=O)NCCCl)c2-c2ccc(CN3CCOCC3)cc2)c(O)cc1O | 0.0043 |  |  | 0.017 |  | 
19 | CCNC(=O)c1nnn(-c2cc(C(C)C)c(O)cc2O)c1-c1ccc(CN2CCC(N(C)C)CC2)cc1 | 0.12 |  |  | < 0.005 |  | 
20 | CCNC(=O)c1nnn(-c2cc(C(C)C)c(O)cc2O)c1-c1ccc(CN2CCC[C@H](O)C2)cc1 | 0.07 |  |  | 0.023 |  | 
21 | CC(C)c1cc(-n2nncc2-c2ccc(CN3CCN(Cc4ccccc4)CC3)cc2)c(O)cc1O | 0.18 |  |  | 0.027 |  | 
22 | CC(C)c1cc(-n2nncc2-c2ccc(CN3CCCC(O)C3)cc2)c(O)cc1O (stereo unspecified) | 0.045 |  |  | 0.037 |  | 
23 | CCNC(=O)c1nnn(-c2cc(C(C)C)c(O)cc2O)c1-c1ccc(CNC2CCCCC2)cc1 | 0.015 |  |  | 0.0068 |  | 
24 | CCNC(=O)c1nnn(-c2cc(C(C)C)c(O)cc2O)c1-c1ccc(CNCCN(CC)CC)cc1 | 0.2 |  |  | 0.015 |  | 
25 | CC(C)c1cc(-n2cc(-c3ccc(CN4CCN(Cc5ccccc5)CC4)cc3)nn2)c(O)cc1O | > 1 |  |  | 0.295 |  | 
26 | CCNC(=O)c1nnn(-c2cc(C(C)C)c(O)cc2O)c1-c1ccc(CN(CC)CC)cc1 | 0.011 | Dose-dependent effect | Dose-dependent effect | 0.025 | Dose-dependent effect | Dose-dependent effect
27 | CCNC(=O)c1nnn(-c2cc(C(C)C)c(O)cc2O)c1-c1ccc(CNCC2CCCCC2)cc1 | 0.0021 | Dose-dependent effect | Dose-dependent effect | < 0.005 | Dose-dependent effect | Dose-dependent effect
28 | CCNC(=O)c1nnn(-c2cc(C(C)C)c(OC(C)=O)cc2OC(C)=O)c1-c1ccc(CN2CCOCC2)cc1 | 0.0065 | Dose-dependent effect | Dose-dependent effect | > 1 | Dose-dependent effect | Dose-dependent effect
29 | CCNC(=O)c1nnn(-c2cc(C(C)C)c(O)cc2O)c1-c1ccc(CN2CCC[C@@H](O)C2)cc1 | 0.052 |  |  | 0.03 |  | 
30 | CC(C)c1cc(-n2nncc2-c2ccc(CN3CCN(c4ccccc4)CC3)cc2)c(O)cc1O | 0.52 |  |  | 0.036 |  | 
31 | CCNC(=O)c1nnn(-c2cc(C(C)C)c(O)cc2O)c1-c1ccc(CN2CCN(C)CC2)cc1 | 0.047 |  |  | < 0.005 |  | 
